# High-throughput results deposited in PubChem BioAssay by Broad Institute.
# GASC1 inh: blocks human GASC-1 (KDM4C) demethylase activity; Q9H3R0; GST-KDM4C 2-372, H3K9me3 peptide, LANCE TR-FRET; inhibition, % at 12.5 µM; actives 0.15% (n = 96,000); AID 720574;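 active = mean replicate inhibition above about 25%, with at least 55% of replicates also reaching it, limit read from the data, passing the limit was not always enough; inconclusive = only one of those two conditions met; inactive = neither condition met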
# Target sequence (Q9H3R0 2-372 limits assumed): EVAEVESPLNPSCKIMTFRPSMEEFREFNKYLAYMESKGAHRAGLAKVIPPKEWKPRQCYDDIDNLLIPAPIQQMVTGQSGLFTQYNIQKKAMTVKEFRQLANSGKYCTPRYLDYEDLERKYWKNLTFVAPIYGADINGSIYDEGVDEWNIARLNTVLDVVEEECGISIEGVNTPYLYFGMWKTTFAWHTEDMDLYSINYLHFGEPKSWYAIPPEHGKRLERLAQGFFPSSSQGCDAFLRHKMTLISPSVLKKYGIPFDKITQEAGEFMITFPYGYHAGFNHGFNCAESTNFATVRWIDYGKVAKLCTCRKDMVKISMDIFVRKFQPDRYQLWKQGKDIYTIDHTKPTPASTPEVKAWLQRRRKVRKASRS
#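 Material: GST-tagged GASC-1 (JMJD2C) catalytic fragment, aa 2-372. Input: enzyme final amount 10 nM. Medium: HEPES buffer, pH 7.5, plus ascorbate. Reagent: H3K9me3 peptide substrate, Fe(II), 2-oxoglutarate. Doses: single dose. Times: reaction 30 min RT, detection step 1 h RT. Measured by: LANCE TR-FRET. Evaluation: Fall in 671/618 emission ratio as inhibition.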
# IDH1 R132H inh: blocks human IDH1 R132H reductase activity. O75874. diaphorase/resazurin fluorescence, 60 min. inhibition, % at 10 µM. actives 0.18% (n = 70,000); in the data active = inhibition above about 34%; inconclusive = no clear call, values can overlap the other calls; inactive = below about 11%;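 note: 0% = DMSO and 100% = no enzyme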
# Pf Dd2 inh: blocks growth of Plasmodium falciparum Dd2 parasites; P. falciparum Dd2 growth, SYBR Green, 72 h; stronger effect = lower value; activity change, % at 10 µM; actives 2.3% (n = 94,000); AID 1159554; in the data active = activity change below about -80%; inconclusive = no clear call, values can overlap the other calls
# T cruzi growth-1: blocks T. cruzi growth in NIH3T3 culture | T. cruzi beta-gal in NIH3T3, GalScreen luminescence, 90 h | actives 5.9% (n = 77,000) | inhibition, % at 8.34 µM;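 active = mean inhibition above about 93%, with at least 55% of replicates each passing it, limit read from the data, passing the limit was not always enough; inconclusive = only one of those two conditions holds; inactive = neither condition holds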
# T cruzi growth-2: blocks T. cruzi growth in NIH3T3 host cells. inhibition, % at 8.35 µM. actives 72% (n = 5,600). AID 651739. shares compounds with T cruzi growth-1. T. cruzi beta-gal in NIH3T3, GalScreen luminescence, 90 h;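 active = mean replicate inhibition above about 95% and at least 55% of replicates individually reaching it, limit read from the data; inconclusive = only one of the two criteria is met; inactive = neither criterion is met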
# T cruzi growth-3: inhibitors of T. cruzi proliferation | shares compounds with T cruzi growth-1 | T. cruzi beta-gal in NIH3T3, GalScreen luminescence, 90 h | inhibition, % at 2.09 µM | actives 21% (n = 5,600) | AID 651740;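 active = mean inhibition above about 95%, with at least 55% of replicates also reaching it, limit read from the data; inconclusive = meets just one of the two conditions; inactive = meets neither condition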;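 note: plate controls were neutral control median for no effect and positive control median for full effect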
# NIH3T3 tox: kills mouse NIH/3T3 fibroblasts | shares compounds with T cruzi growth-1 | NIH/3T3 viability, CellTiter-Glo ATP luminescence, 90 h | cytotoxicity (signal decrease), % at 8.35 µM | actives 14% (n = 5,600) | AID 651742;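 active = mean signal decrease across replicates above about 35% based on untreated-well scatter, with enough replicates individually passing, limit read from the data; inconclusive = no rule stated though some were filed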;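 note: 0% = median of neutral control wells and 100% = median of positive control wells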
# 3T3 cytotox 2: kills mouse NIH/3T3 fibroblasts; NIH/3T3 viability, CellTiter-Glo ATP luminescence, 90 h; shares compounds with T cruzi growth-1; AID 651744; inhibition, % at 24.9 µM; actives 56% (n = 5,600);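 active = mean loss of cell viability signal at or above a set limit, and enough replicates individually reaching it; inconclusive = meets only the mean limit or only the replicate share; inactive = meets neither condition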;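 note: 0% = median of neutral control wells and 100% = median of positive control wells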
# * marks the source's active call; other numbers are inactive results; ? = inconclusive; / = no result shown. Most compounds without a hit are left out; they make up all but 5.8% or so of the library.
SMILES,GASC1 inh,IDH1 R132H inh,Pf Dd2 inh,T cruzi growth-1,T cruzi growth-2,T cruzi growth-3,NIH3T3 tox,3T3 cytotox 2
Cc1noc(C)c1NC(=O)Nc1cccc2c1O[C@@H](CN(C)S(=O)(=O)c1ccc(F)cc1)[C@H](C)CN([C@@H](C)CO)C2=O,-1.3,/,8.1,65.8,/,/,/,/
CC(C)CC#Cc1ccc2c(c1)O[C@H](CN(C)Cc1ccncc1)[C@H](C)CN([C@@H](C)CO)S2(=O)=O,0.4,4.0,-69.7,?,95.4*,88.4,48.6*,97.4*
O=C(CCN1CCCCC1)NCC[C@@H]1CC[C@H](NC(=O)Nc2ccc(F)cc2)[C@H](CO)O1,0.9,0.2,5.0,-177.1,/,/,/,/
O=C(c1ccc(F)cc1)N1CCCCN2[C@@H](CO)[C@@H](c3ccc(C#CC4(O)CCCC4)cc3)[C@@H]2C1,0.2,/,2.5,?,80.4,3.6,-3.9,5.4
Cc1noc(C)c1NC(=O)N(C)C[C@@H]1Oc2ncc(C#CCN(C)C)cc2C(=O)N([C@@H](C)CO)C[C@@H]1C,0.9,-1.6,20.4,-41.2,/,/,/,/
Cn1cnc(S(=O)(=O)N2C[C@@H](O)COC[C@@H]3O[C@@H](CC(=O)N4CCN(c5ccccc5)CC4)CC[C@H]32)c1,2.2,/,22.1,-87.3,/,/,/,/
C[C@@H]1CN([C@@H](C)CO)C(=O)c2cc(NC(=O)Nc3cccc4ccccc34)ccc2O[C@@H](C)CCCCO[C@H]1CN(C)C,-1.1,-14.4,32.7,98.8*,40.4,-47.7,-0.8,-15.4
C[C@H]1CN([C@@H](C)CO)S(=O)(=O)c2ccc(/C=C/c3ccccc3)cc2O[C@@H]1CN(C)C(=O)NC1CCCC1,-2.4,/,-26.9,99.1*,?,56.2,-1.5,96.0*
COc1cccc(S(=O)(=O)N(C)C[C@H]2Oc3cc(C#CCC(C)C)ccc3S(=O)(=O)N([C@@H](C)CO)C[C@H]2C)c1,0.6,-3.4,-77.0,?,96.4*,112.2*,17.9,65.8*
Cc1ccc(S(=O)(=O)N(C)C[C@H]2OCCCC[C@H](C)Oc3ccc(NC(=O)Nc4ccccc4)cc3C(=O)N([C@H](C)CO)C[C@H]2C)cc1,2.1,/,-88.4*,?,110.8*,32.4,-3.2,-4.1
C[C@@H]1CN([C@H](C)CO)C(=O)c2cc(C#Cc3ccccn3)cnc2O[C@H]1CN(C)Cc1cncnc1,0.7,0.2,9.7,104.0*,106.7*,55.5,13.1,18.3
C[C@H]1CCCCO[C@H](CN(C)S(=O)(=O)c2cn(C)cn2)[C@@H](C)CN([C@@H](C)CO)C(=O)c2cc(NS(C)(=O)=O)ccc2O1,0.1,0.0,-17.2,-48.3,/,/,/,/
C[C@@H](O)C#Cc1ccc([C@H]2[C@@H](CO)N3CCCCN(C(=O)c4ccncc4)C[C@H]23)cc1,0.8,/,23.4,16.1,/,/,/,/
Cc1ccc(S(=O)(=O)N(C)C[C@H]2OCCCC[C@@H](C)Oc3ccc(NC(=O)c4ccccc4)cc3C(=O)N([C@H](C)CO)C[C@@H]2C)cc1,-1.0,/,-62.6,44.1,/,/,/,/
CC(C)C#Cc1ccc([C@@H]2[C@@H](CO)N3CCCCN(C(=O)Nc4ccccc4)C[C@@H]23)cc1,1.9,/,19.3,106.2*,111.6*,85.8,18.1,104.6*
C[C@H](CO)N1C[C@H](C)[C@H](CN(C)C)Oc2cc(C#Cc3ccccn3)ccc2S1(=O)=O,2.3,0.0,14.7,/,/,/,/,/
OC[C@H]1Nc2ccc(C#Cc3ccc(F)cc3)cc2[C@@H]2[C@H]1CCN2Cc1ccc2c(c1)OCO2,0.6,/,-30.1,?,102.7*,97.3*,40.4*,103.5*
C[C@@H](NC(=O)[C@@H]1N[C@@H]2c3ccc(C4=CCCCC4)c(=O)n3C[C@@H]2[C@H]1CO)c1ccccc1,0.3,/,3.9,100.8*,109.2*,-3.5,1.6,7.0
C[C@@H]1CCCCO[C@@H](CN(C)Cc2ccc(C(F)(F)F)cc2)[C@@H](C)CN([C@@H](C)CO)C(=O)c2cc(NS(=O)(=O)c3ccc(Cl)cc3)ccc2O1,-0.8,/,-33.2,97.1*,87.3,112.6*,27.7,102.5*
COCc1cn(CC[C@@H]2CC[C@@H](NC(=O)Nc3ccccc3)[C@@H](CO)O2)nn1,-0.7,0.3,-12.9,-30.2,/,/,/,/
Clc1ccc(-c2cn3c4ccccc4nc3n2CCN2CCOCC2)cc1,/,-0.5,/,/,/,/,/,/
COc1ccc(S(=O)(=O)N2CCCCN3[C@H](C2)[C@H](c2ccc(-c4cccnc4)cc2)[C@@H]3CO)cc1,-1.2,/,30.0,104.0*,87.4,16.2,12.8,21.8
C[C@H](CO)N1C[C@H](C)[C@@H](CN(C)C(=O)Nc2ccc(F)cc2)OCCCC[C@H](C)Oc2ccc(NC(=O)Nc3cccc4ccccc34)cc2C1=O,12.1,3.3,-32.1,105.1*,106.7*,55.2,9.1,?
C[C@@H]1CN([C@H](C)CO)C(=O)c2c(c3ccccc3n2C)-c2ccccc2CO[C@@H]1CN(C)S(=O)(=O)c1ccccc1,-2.8,/,-8.7,26.0,/,/,/,/
COc1ccc(S(=O)(=O)N2CCCCN3[C@H](CO)[C@H](c4ccc(-c5cccnc5)cc4)[C@@H]3C2)cc1,-0.8,/,-23.7,104.0*,104.3*,39.4,-13.3,42.1*
SMILES,GASC1 inh,IDH1 R132H inh,Pf Dd2 inh,T cruzi growth-1,T cruzi growth-2,T cruzi growth-3,NIH3T3 tox,3T3 cytotox 2
CCCC#Cc1ccc([C@H]2[C@@H](CO)N(C(=O)C3CCC3)[C@H]2C#N)cc1,-2.4,/,-14.9,/,/,/,/,/
C[C@H](CO)N1C[C@H](C)[C@H](CN(C)C(=O)C2CCCCC2)OCCCC[C@H](C)Oc2ccc(NS(=O)(=O)c3cccs3)cc2C1=O,-2.1,-0.6,-47.3,114.5*,81.9,45.1,7.0,9.9
CCC(=O)N(C)C[C@H]1Oc2cc(C#CCC3CCCC3)ccc2S(=O)(=O)N([C@@H](C)CO)C[C@@H]1C,-0.8,5.8,-76.7,127.8*,105.6*,93.9,43.2*,104.7*
CO[C@H](CN(C)C(=O)C1CC1)[C@H](C)CN(C(=O)Nc1ccc(C(F)(F)F)cc1)[C@H](C)CO,-2.0,-0.1,17.3,111.4*,34.6,-12.9,0.5,25.1*
C[C@H](CO)N1C[C@H](C)[C@H](CN(C)Cc2ccc(C(=O)Nc3ccccc3N)cc2)Oc2c(NC(=O)c3nc4ccccc4s3)cccc2C1=O,-0.6,-0.3,-92.6*,?,102.3*,105.0*,22.8,63.7*
C[C@H]1CN([C@@H](C)CO)C(=O)c2ccccc2-c2ccccc2CO[C@@H]1CN(C)Cc1ccncc1,0.4,5.1,-3.4,?,73.0,6.8,13.4,11.1
C[C@H](CO)N1C[C@H](C)[C@H](CN(C)C(=O)c2ccc(F)cc2)Oc2cc(-c3cccc(C#N)c3)ccc2S1(=O)=O,-1.0,0.0,-67.6,103.7*,71.2,73.8,6.7,64.0*
